Source: ChEMBL document CHEMBL5712073, “DNA methylation in small cell lung cancer defines distinct disease subtypes and correlates with high expression of EZH2” (Oncogene, 2015)
The source made the active and inactive calls. The calls are words filed in the database; no cut-off is given here.

Columns and labels:
PDX LX92 [1] = test: Antiproliferative activity against human PDX LX92 cells assessed as resazurin conversion measured upto 7 days by alamar blue based assay; type: functional, cell-based; settings: time <= 7.0 day
In short: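 LX92 PDX dissociated, filtered through 70 µm mesh, washed, red cells lysed; ~1×10^6 viable cells cultured in DMEM:F12 with EGM-2 growth factors. About 72 h after dissociation, seeded 5,000 cells/well; compound added daily at 1 µM final, DMSO vehicle. Viability read by resazurin conversion over time for 7 days; 2-way ANOVA with Dunnett adjustment.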

[2] = target: Histone-lysine N-methyltransferase EZH2 (Homo sapiens) (UniProt Q15910); test: Inhibition of EZH2 in human PDX LX92 cells assessed as decrease in H3K27me3 level after 7 days by Westernblot analysis; type: cell-based; settings: time 7.0 day
Histone-lysine N-methyltransferase EZH2 (Homo sapiens), sequence (Q15910 whole entry, looked up): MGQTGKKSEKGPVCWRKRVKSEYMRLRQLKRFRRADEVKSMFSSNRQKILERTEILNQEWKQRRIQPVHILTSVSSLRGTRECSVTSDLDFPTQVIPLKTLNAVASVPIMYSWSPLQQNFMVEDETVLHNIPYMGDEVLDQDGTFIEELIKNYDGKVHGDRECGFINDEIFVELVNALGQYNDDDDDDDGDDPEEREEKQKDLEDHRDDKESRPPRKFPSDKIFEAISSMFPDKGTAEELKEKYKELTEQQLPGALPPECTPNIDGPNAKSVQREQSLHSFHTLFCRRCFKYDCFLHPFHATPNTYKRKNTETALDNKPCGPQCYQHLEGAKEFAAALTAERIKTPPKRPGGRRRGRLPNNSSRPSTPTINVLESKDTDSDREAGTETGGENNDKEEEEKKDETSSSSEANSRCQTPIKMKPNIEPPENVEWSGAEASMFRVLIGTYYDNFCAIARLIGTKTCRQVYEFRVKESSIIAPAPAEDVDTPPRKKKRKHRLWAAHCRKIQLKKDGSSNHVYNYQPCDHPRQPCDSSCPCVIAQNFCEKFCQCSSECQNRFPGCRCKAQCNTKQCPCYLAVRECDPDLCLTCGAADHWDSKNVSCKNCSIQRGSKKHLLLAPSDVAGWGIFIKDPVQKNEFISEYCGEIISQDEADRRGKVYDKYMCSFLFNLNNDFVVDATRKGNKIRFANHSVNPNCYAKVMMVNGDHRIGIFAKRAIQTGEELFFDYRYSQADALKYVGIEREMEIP
In short: (§1)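 Ex vivo LX92 cultures (dissociated PDX cells in DMEM:F12 plus EGM-2 growth factors, 5,000 cells/well) given EZH2 inhibitor daily at 1 µM final, DMSO vehicle. Day 7 lysates probed by Western blot for EZH1, EZH2, H3K27me2 and H3K27me3.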

[3] = target: Histone-lysine N-methyltransferase EZH2 (Homo sapiens) (UniProt Q15910); test: Inhibition of EZH2 in human PDX LX92 cells assessed as decrease in H3K27me2 level after 7 days by Westernblot analysis; type: cell-based; settings: time 7.0 day; in short: as §1
[4] = Toxicity in athymic nude mouse xenografted with human PDX LX92 cells assessed as tolerability at 100 mg/kg, bid measured upto 42 days; type: organism-based; settings: in vivo, 1008 h, time < 42 day
In short: (§2)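 Subcutaneous right-flank xenograft of 5×10^6 viable cells in 1:1 HBSS:matrigel; mice randomized at ~150 mm3. Vehicle 0.5% NaCMC with 0.1% Tween-80 in water; dosing Mon-Fri. Tumor volumes and body weights measured twice weekly.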

PDX LX92 [5] = test: Antitumor activity against human PDX LX92 cells xenografted in athymic nude mouse assessed as reduction of H3K27me3 level at 100 mg/kg, bid measured upto 42 days by Westernblot analysis; type: functional, organism-based; settings: time <= 42.0 day
In short: (§3)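 Mice implanted subcutaneously in the right hind flank with 5×10^6 viable cells in 1:1 HBSS:matrigel; randomized at ~150 mm3 tumor volume. Drug formulated in 0.5% NaCMC with 0.1% Tween-80 in water, dosed BID (10AM/4PM), Mon-Fri. Tumors harvested 2 h after final dose for Western blot.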

PDX LX92 [6] = test: Antitumor activity against human PDX LX92 cells xenografted in athymic nude mouse assessed as reduction of EZH2 level at 100 mg/kg, bid measured upto 42 days by Westernblot analysis; type: functional, organism-based; settings: time <= 42.0 day; in short: as §3
PDX LX92 [7] = test: Antitumor activity against human PDX LX92 cells xenografted in athymic nude mouse assessed as reduction of EZH1 level at 100 mg/kg, bid measured upto 42 days by Westernblot analysis; type: functional, organism-based; settings: time <= 42.0 day; in short: as §3
[8] = Toxicity in athymic nude mouse xenografted with human PDX LX92 cells assessed as tolerability at 100 mg/kg, qd measured upto 42 days; type: organism-based; settings: in vivo, 1008 h, time < 42 day; in short: as §2
PDX LX92 [9] = test: Antitumor activity against human PDX LX92 cells xenografted in athymic nude mouse assessed as reduction of H3K27me2 level at 100 mg/kg, bid measured upto 42 days by Westernblot analysis; type: functional, organism-based; settings: time <= 42.0 day; in short: as §3

| inhibition [2] | inhibition [3] | Compound | Activity (PDX LX92 [1]) | Activity [4] | Activity (PDX LX92 [5]) | Activity (PDX LX92 [6]) | Activity (PDX LX92 [7]) | Activity [8] | Activity (PDX LX92 [9]) |
| --- | --- | --- | --- | --- | --- | --- | --- | --- | --- |
| Active |  | CCCc1cc(C)[nH]c(=O)c1CNC(=O)c1cc(-c2ccnc(N3CCN(C)CC3)c2)cc2c1cnn2C(C)C | Active |  |  |  |  |  |  |
| Active | Active | Cc1cc(C)c(CNC(=O)c2cc(-c3ccc(CN4CCOCC4)cc3)cc3c2cnn3C2CCCC2)c(=O)[nH]1 | Active |  |  |  |  |  |  |
|  |  | CCN(c1cc(-c2ccc(CN3CCOCC3)cc2)cc(C(=O)NCc2c(C)cc(C)[nH]c2=O)c1C)C1CCOCC1 [TAZEMETOSTAT] |  | Non-Toxic | Active | Active | Active | Non-Toxic | Active |
| Active |  | CCCc1cc(C)[nH]c(=O)c1CNC(=O)c1cc(-c2ccc(N3CCN(C(C)C)CC3)nc2)cc2c1cnn2C(C)C | Active |  |  |  |  |  |  |
